Data published in ChEMBL document CHEMBL4033785, “Increased Potency and Selectivity for Group III Metabotropic Glutamate Receptor Agonists Binding at Dual sites” (J Med Chem, 2018).
Calls of active or inactive are those of the source. The calls are words filed in the database; no cut-off is given here.

Assays:
[1] = target: Metabotropic glutamate receptor 4 (Rattus norvegicus) (UniProt P31423); assay: Agonist activity at mGlu4 in rat purkinje cells assessed as increase in mean paired-pulse facilitation at 100 uM treated for 5 mins by whole cell patch clamp assay relative to control; format: cell-based
In short: (§1)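 Sagittal cerebellar vermis slices (250 μm) from 18−29-day-old rats. Purkinje cells whole-cell clamped at 28−30 °C. Parallel-fiber EPSCs evoked by paired stimuli 40 ms apart; PPF taken as second/first amplitude, averaged per cell. Agonist bath-applied 5 min from a 40 mM water stock. EC50 and Hill coefficient fitted across independent experiments.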

[2] = target: T1, Metabotropic glutamate receptor 4 (Homo sapiens, UniProt Q14833); assay: Agonist activity at mGlu4 (unknown origin) expressed in HEK293 cells coexpressing chimeric Gq/i protein assessed as increase in intracellular calcium accumulation by Fluo-4 AM dye based fluorescence assay; format: functional, cell-based
[3] = target: T2, Metabotropic glutamate receptor 8 (Homo sapiens, UniProt O00222); assay: Agonist activity at mGlu8 (unknown origin) expressed in HEK293 cells coexpressing chimeric Gq/i protein assessed as increase in intracellular calcium accumulation by Fluo-4 AM dye based fluorescence assay; format: functional, cell-based
[4] = target: Glutamate NMDA receptor; Grin1/Grin2a (Rattus norvegicus, UniProt P35439+Q00959); assay: Antagonist activity at rat GluN1a/GluN2A receptors expressed in Xenopus laevis oocytes assessed as inhibition of L-glutamate/[…] induced current amplitude at holding potential of -60 mV by […]; format: cell-based
[5] = target: Ionotropic glutamate receptor NMDA1/2B (Rattus norvegicus, UniProt P35439+Q01097); assay: Antagonist activity at rat GluN1a/mouse GluN2B receptors expressed in Xenopus laevis oocytes assessed as inhibition of L-glutamate/[…] induced current amplitude at holding potential of -60 mV by […]; format: cell-based
[6] = target: Metabotropic glutamate receptor 4 (Rattus norvegicus) (UniProt P31423); assay: Agonist activity at mGlu4 in rat purkinje cells assessed as mean decrease in parallel fiber-induced excitary postsynaptic currents amplitude for first response at 100 uM treated for 5 mins by whole cell patch clamp assay relative to control; format: cell-based; parameters: scale not given: the % may be the effect or the level left; in short: as §1
[7] = target: Metabotropic glutamate receptor 4 (Rattus norvegicus) (UniProt P31423); assay: Agonist activity at mGlu4 assessed as decrease in PF-induced presynaptic calcium amplitude in rat coronal slices at 100 uM by Fluo-4FF-AM dye based fluorescence assay relative to control; format: functional; parameters: scale not given: the % may be the effect or the level left
In short: (§2)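 Coronal cerebellar slices (250 μm) from 18−29-day-old rats. Parallel fibers loaded by focal Fluo-4FF-AM (100 μM); recording at least 45 min later at 28−30 °C. Excitation 485 nm, emission 530 nm, photometer in a 20×50 μm window over the molecular layer. ΔF/F bleach-corrected. Agonist bath-applied from a 40 mM water stock; EC50 and Hill coefficient fitted.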

[8] = target: Metabotropic glutamate receptor 4 (Rattus norvegicus) (UniProt P31423); assay: (§3) Agonist activity at mGlu4 assessed as decrease in PF-induced presynaptic calcium amplitude in rat coronal slices by Fluo-4FF-AM dye based fluorescence assay; format: functional; in short: as §2
[9] = target: T3, Metabotropic glutamate receptor 4 (Rattus norvegicus, UniProt P31423); assay: as §3; format: functional; in short: as §2
[10] = target: Metabotropic glutamate receptor 4 (Rattus norvegicus) (UniProt P31423); assay: Agonist activity at mGlu4 in rat purkinje cells assessed as mean decrease in parallel fiber-induced excitary postsynaptic currents amplitude for second response at 100 uM treated for 5 mins by whole cell patch clamp assay relative to control; format: cell-based; parameters: scale not given: the % may be the effect or the level left; in short: as §1
[11] = target: Metabotropic glutamate receptor 4 (Rattus norvegicus) (UniProt P31423); assay: Agonist activity at mGlu4 in rat purkinje cells assessed as mean decrease in parallel fiber-induced excitary postsynaptic currents amplitude for first response treated for 5 mins by whole cell patch clamp assay; format: cell-based; in short: as §1
[12] = target: Metabotropic glutamate receptor 4 (Mus musculus, UniProt Q68EF4); assay: Agonist activity at mGlu4 in C57/Bl6 mouse GP neurons assessed as inhibition of striatopallidal GABAergic inhibitory postsynaptic current amplitude by whole cell patch clamp assay
[13] = target: Metabotropic glutamate receptor 4 (Mus musculus) (UniProt Q68EF4); assay: Agonist activity at mGlu4 in C57/Bl6 mouse GP neurons assessed as inhibition of striatopallidal GABAergic inhibitory postsynaptic current amplitude at 3 uM by whole cell patch clamp assay relative to control
[14] = target: T2, Metabotropic glutamate receptor 8; assay: Agonist activity at mGlu8 (unknown origin) expressed in HEK293 cells coexpressing chimeric Gq/i protein assessed as [3H]inositol phosphate accumulation after 30 mins by scintillation and luminescence counting method; format: functional, cell-based
In short: (§4)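 Receptor transiently co-expressed in HEK293 cells (electroporation) with chimeric G-protein and glutamate transporter EAAT3. Cells labelled overnight with 3H-myoinositol, stimulated with agonist 30 min, lysed 1 h in cold 0.1 M formic acid. 3H-IP isolated on Dowex ion exchange and counted. IP expressed relative to IP plus membrane radioactivity. Points in triplicate; EC50 from Hill-equation fit.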

[15] = target: T4, Metabotropic glutamate receptor 6 (Homo sapiens, UniProt O15303); assay: Agonist activity at mGlu6 (unknown origin) expressed in HEK293 cells coexpressing chimeric Gq/i protein assessed as [3H]inositol phosphate accumulation after 30 mins by scintillation and luminescence counting method; format: functional, cell-based; in short: as §4
[16] = target: T4, Metabotropic glutamate receptor 6; assay: Agonist activity at mGlu6 (unknown origin) expressed in HEK293 cells coexpressing chimeric Gq/i protein assessed as increase in intracellular calcium accumulation by Fluo-4 AM dye based fluorescence assay; format: functional, cell-based
[17] = target: T5, Metabotropic glutamate receptor 7 (Homo sapiens, UniProt Q14831); assay: Agonist activity at mGlu7 (unknown origin) expressed in HEK293 cells coexpressing chimeric Gq/i protein assessed as increase in intracellular calcium accumulation by Fluo-4 AM dye based fluorescence assay; format: functional, cell-based
Homo sapiens [18] = species on record: Homo sapiens; assay: (§5) Selectivity ratio of EC50 for mGlu8 (unknown origin) expressed in HEK293 cells coexpressing chimeric Gq/i protein assessed as [3H]inositol phosphate accumulation to EC50 for mGlu4 (unknown origin) expressed in HEK293 cells coexpressing chimeric Gq/i protein assessed as [3H]inositol phosphate accumulation; format: cell-based
In short: (§6)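 Ratio of mGlu8 EC50 to mGlu4 EC50, both from the same functional assay. Both receptors were co-expressed in HEK293 cells with chimeric G-protein and EAAT3 and read by 3H-IP accumulation or by Fluo-4 Ca2+ release.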

Homo sapiens [19] = species on record: Homo sapiens; assay: as §5, with “increase in intracellular calcium” for “[3H]inositol phosphate”; format: cell-based; in short: as §6
[20] = target: T5, Metabotropic glutamate receptor 7; assay: Agonist activity at mGlu7 (unknown origin) expressed in HEK293 cells coexpressing chimeric Gq/i protein assessed as [3H]inositol phosphate accumulation after 30 mins by scintillation and luminescence counting method; format: functional, cell-based; in short: as §4
[21] = target: T5, Metabotropic glutamate receptor 7; assay: Agonist activity at mGlu7 (unknown origin) expressed in HEK293 cells coexpressing chimeric Gq/i protein assessed as [3H]inositol phosphate accumulation at 300 uM after 30 mins by scintillation and luminescence counting method; format: functional, cell-based; in short: as §4
[22] = target: T5, Metabotropic glutamate receptor 7; assay: Agonist activity at mGlu7 (unknown origin) expressed in HEK293 cells coexpressing chimeric Gq/i protein assessed as increase in intracellular calcium accumulation at 300 uM by Fluo-4 AM dye based fluorescence assay; format: functional, cell-based
Homo sapiens [23] = species on record: Homo sapiens; assay: Selectivity ratio of EC50 for mGlu8 (unknown origin) expressed in HEK293 cells coexpressing chimeric Gq/i protein assessed as [3H]inositol phosphate accumulation to EC50 for mGlu4 (unknown origin) expressed in HEK293 cells coexpressing chimeric Gq/i protein assessed as increase in intracellular calcium accumulation; format: cell-based
[24] = target: T3, Metabotropic glutamate receptor 4; assay: Agonist activity at mGlu4 in Wistar rat striatum assessed as decrease in corticostriatal glutamatergic excitatory post-synaptic potential by whole cell patch clamp assay
[25] = target: T3, Metabotropic glutamate receptor 4; assay: Agonist activity at mGlu4 in Wistar rat striatum assessed as decrease in striatal GABAergic inhibitory post-synaptic potential by whole cell patch clamp assay
[26] = target: T1, Metabotropic glutamate receptor 4; assay: Agonist activity at mGlu4 (unknown origin) expressed in HEK293 cells coexpressing chimeric Gq/i protein assessed as increase in intracellular calcium accumulation at 300 uM by Fluo-4 AM dye based fluorescence assay; format: functional, cell-based
[27] = target: T2, Metabotropic glutamate receptor 8; assay: Agonist activity at mGlu8 (unknown origin) expressed in HEK293 cells coexpressing chimeric Gq/i protein assessed as increase in intracellular calcium accumulation at 300 uM by Fluo-4 AM dye based fluorescence assay; format: functional, cell-based
[28] = target: T1, Metabotropic glutamate receptor 4; assay: Agonist activity at mGlu4 (unknown origin) expressed in HEK293 cells coexpressing chimeric Gq/i protein assessed as [3H]inositol phosphate accumulation after 30 mins at 100 uM by scintillation and luminescence counting method; format: functional, cell-based; in short: as §4

T1 sequence (Q14833 whole entry): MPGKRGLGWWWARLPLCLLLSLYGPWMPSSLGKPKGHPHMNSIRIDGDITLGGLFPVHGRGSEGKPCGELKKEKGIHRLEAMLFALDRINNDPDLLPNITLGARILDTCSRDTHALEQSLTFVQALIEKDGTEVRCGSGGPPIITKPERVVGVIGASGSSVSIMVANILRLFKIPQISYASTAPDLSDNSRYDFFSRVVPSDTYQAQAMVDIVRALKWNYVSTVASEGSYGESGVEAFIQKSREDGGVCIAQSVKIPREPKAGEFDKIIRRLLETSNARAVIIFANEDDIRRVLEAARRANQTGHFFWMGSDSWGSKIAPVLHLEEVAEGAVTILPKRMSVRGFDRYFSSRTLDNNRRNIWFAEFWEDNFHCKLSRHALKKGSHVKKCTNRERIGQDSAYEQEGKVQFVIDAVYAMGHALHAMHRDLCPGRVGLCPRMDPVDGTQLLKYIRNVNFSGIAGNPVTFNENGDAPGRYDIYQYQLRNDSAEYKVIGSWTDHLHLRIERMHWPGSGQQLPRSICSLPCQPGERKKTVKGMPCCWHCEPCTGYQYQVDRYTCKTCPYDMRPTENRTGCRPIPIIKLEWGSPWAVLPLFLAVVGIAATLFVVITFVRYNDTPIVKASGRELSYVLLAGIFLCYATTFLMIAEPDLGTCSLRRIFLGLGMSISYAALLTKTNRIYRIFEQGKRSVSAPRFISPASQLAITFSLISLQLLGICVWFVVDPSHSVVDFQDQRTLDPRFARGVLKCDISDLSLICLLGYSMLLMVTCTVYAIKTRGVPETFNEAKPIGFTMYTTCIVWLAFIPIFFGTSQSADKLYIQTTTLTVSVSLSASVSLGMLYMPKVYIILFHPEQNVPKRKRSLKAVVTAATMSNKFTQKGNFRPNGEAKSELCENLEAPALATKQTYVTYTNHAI
T2 sequence (O00222 whole entry): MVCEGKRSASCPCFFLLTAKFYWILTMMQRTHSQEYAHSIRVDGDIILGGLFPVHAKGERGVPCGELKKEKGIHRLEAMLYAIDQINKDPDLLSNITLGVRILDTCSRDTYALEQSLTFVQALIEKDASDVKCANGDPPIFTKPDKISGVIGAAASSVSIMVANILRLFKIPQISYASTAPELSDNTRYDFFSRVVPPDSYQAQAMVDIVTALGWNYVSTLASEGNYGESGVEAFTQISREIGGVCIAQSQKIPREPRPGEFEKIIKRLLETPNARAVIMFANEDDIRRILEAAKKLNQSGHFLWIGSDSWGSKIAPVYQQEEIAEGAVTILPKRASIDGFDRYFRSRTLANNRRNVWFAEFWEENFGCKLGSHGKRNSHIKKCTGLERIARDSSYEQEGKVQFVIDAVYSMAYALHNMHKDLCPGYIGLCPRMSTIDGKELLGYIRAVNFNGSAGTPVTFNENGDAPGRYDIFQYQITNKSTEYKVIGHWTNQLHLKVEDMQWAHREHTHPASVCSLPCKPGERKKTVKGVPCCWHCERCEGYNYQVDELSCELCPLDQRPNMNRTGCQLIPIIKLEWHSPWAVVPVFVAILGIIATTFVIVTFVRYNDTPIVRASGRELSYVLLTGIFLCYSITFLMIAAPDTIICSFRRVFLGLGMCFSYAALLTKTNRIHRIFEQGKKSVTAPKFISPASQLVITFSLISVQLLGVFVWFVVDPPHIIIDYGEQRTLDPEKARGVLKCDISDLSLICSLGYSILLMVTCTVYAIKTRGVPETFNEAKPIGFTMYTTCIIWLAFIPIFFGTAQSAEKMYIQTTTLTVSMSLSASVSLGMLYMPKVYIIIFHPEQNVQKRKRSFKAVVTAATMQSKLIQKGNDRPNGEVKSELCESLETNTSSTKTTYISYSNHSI
T5 sequence (Q14831 whole entry): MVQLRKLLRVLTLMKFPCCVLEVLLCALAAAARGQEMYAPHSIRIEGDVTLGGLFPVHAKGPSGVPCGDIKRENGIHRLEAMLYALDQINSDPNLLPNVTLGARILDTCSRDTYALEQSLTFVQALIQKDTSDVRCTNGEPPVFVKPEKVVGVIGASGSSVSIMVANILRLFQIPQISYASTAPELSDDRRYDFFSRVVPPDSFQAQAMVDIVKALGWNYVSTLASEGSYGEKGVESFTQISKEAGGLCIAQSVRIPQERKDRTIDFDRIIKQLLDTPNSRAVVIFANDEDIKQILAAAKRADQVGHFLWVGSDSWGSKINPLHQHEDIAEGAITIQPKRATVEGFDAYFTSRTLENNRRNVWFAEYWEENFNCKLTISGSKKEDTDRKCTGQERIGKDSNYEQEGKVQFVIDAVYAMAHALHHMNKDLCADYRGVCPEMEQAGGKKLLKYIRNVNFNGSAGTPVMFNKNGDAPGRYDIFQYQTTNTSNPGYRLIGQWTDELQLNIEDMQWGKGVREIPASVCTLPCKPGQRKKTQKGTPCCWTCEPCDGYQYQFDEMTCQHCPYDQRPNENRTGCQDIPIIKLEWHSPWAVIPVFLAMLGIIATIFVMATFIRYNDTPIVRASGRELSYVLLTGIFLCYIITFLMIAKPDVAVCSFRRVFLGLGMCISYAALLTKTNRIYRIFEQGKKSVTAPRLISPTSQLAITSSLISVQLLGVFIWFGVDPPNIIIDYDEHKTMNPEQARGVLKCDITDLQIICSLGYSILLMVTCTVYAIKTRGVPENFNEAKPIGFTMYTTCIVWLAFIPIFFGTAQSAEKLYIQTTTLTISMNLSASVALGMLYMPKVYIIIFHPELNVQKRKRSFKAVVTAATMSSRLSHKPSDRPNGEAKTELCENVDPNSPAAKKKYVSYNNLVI
T4 sequence (O15303 whole entry): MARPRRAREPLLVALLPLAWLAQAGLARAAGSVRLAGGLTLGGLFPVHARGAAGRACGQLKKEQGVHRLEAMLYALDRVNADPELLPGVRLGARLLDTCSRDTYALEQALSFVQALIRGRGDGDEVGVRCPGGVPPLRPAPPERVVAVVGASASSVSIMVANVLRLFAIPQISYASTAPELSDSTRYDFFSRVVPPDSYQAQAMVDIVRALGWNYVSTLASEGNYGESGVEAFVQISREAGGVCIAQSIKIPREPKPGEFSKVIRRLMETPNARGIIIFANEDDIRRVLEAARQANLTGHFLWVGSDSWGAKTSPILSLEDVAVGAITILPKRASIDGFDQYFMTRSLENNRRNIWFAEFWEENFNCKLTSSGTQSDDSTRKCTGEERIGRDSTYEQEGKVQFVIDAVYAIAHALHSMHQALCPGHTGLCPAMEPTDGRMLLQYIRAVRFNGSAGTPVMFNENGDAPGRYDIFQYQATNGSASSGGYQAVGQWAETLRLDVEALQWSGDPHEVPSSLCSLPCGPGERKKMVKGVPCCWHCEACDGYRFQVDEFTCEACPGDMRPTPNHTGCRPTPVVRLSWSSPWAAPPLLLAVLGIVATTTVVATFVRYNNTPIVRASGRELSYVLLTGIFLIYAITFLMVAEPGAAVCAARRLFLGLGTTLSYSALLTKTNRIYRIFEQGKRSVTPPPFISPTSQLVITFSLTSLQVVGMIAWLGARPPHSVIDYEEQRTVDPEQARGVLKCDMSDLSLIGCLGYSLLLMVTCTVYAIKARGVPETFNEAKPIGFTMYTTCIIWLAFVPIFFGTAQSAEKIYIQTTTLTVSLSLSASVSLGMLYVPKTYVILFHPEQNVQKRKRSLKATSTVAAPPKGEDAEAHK
Sequence of Metabotropic glutamate receptor 4 (Rattus norvegicus) (P31423 whole entry): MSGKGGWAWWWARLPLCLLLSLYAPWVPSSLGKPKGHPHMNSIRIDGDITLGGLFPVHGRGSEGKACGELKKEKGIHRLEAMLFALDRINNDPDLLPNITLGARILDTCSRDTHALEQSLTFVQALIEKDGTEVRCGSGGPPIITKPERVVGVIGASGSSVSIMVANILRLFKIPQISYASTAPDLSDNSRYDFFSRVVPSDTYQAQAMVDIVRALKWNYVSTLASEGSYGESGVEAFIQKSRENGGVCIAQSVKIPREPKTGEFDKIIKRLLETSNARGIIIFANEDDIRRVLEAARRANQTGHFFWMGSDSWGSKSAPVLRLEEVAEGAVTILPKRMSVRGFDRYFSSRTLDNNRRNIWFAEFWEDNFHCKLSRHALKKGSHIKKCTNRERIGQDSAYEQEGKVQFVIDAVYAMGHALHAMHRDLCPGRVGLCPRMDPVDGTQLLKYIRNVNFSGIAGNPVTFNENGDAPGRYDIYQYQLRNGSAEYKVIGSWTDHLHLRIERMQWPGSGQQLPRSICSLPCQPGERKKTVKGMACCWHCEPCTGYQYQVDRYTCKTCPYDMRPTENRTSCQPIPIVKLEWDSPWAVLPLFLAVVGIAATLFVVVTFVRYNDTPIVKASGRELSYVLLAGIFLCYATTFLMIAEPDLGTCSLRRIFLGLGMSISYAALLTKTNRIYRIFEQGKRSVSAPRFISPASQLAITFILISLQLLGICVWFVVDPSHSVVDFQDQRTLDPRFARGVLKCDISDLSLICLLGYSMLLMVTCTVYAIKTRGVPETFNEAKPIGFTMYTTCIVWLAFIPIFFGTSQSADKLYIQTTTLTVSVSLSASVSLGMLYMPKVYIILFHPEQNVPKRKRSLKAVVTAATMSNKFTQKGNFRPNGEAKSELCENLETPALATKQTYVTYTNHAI
T3 sequence (P31423 whole entry): as above
Sequence of Metabotropic glutamate receptor 4 (Mus musculus, UniProt Q68EF4) (Q68EF4 whole entry): as the sequence (P31423 whole entry) above, with A24G, P25S, G280A, M339T, L482R, I705V, G713C, T895A counted along it
Sequence of Metabotropic glutamate receptor 4 (Mus musculus) (Q68EF4 whole entry): as the sequence (P31423 whole entry) above, with A24G, P25S, G280A, M339T, L482R, I705V, G713C, T895A counted along it

Structure (SMILES)	EC50 [2] [µM]	EC50 [3] [µM]	EC50 [14] [µM]	EC50 [15] [µM]	EC50 [16] [µM]	EC50 [17] [µM]	Ratio EC50 (Homo sapiens [18])	Ratio EC50 (Homo sapiens [19])	also measured
COc1cc(C(O)P(=O)(O)CC[C@H](N)C(=O)O)cc([N+](=O)[O-])c1O (mixture of isomers)	0.9	19.4							Activity [1]: 2.29 to 2.91%; IC50 [4]: 1100 µM; IC50 [5]: 2300 µM; Activity [6]: 39.2%; Activity [7]: 12.5%; Activity [8]: Dose-dependent effect; Imax [8]: 40%; EC50 [9]: 20 µM; Activity [10]: 26.4%; Activity [11]: Dose-dependent effect; EC50 [12]: 0.2 µM; Imax [13]: 40%
N[C@@H](CCP(=O)(O)C(O)c1ccc(F)c([N+](=O)[O-])c1)C(=O)O (some centres undefined)	0.44	0.66	1.3	25	4	> 100	2.1	1.5	
N[C@@H](CCP(=O)(O)C(O)c1ccc([N+](=O)[O-])o1)C(=O)O (some centres undefined)			0.3	6.1			2.2		EC50 [20]: 1970 µM
N[C@@H](CCP(=O)(O)O)C(=O)O				2.4	1	249	2.5	2.2	EC50 [20]: 337 µM
Cc1ccc(C(O)P(=O)(O)CC[C@H](N)C(=O)O)cc1[N+](=O)[O-] (some centres undefined)	3.3	1.6	5.6	> 100	4		1.6	0.5	Activity [21]: inactive
Nc1ncc(C(O)P(=O)(O)CC[C@H](N)C(=O)O)s1 (some centres undefined)	15	28			> 100			1.9	Activity [22]: inactive
N[C@@H](CCP(=O)(O)C(O)c1cccnc1)C(=O)O (some centres undefined)	30		36						Ratio EC50 (Homo sapiens [23]): 1.2
N[C@@H](CCP(=O)(O)C(O)c1csc([N+](=O)[O-])c1)C(=O)O (some centres undefined)	0.19	0.38	0.51	3.6			3.2	2	EC50 [20]: 418 µM; EC50 [24]: 9.32 µM; EC50 [25]: 0.32 µM
COc1cc(C(N)P(=O)(O)CC[C@H](N)C(=O)O)cc([N+](=O)[O-])c1O (some centres undefined)	11.6				> 100			3	Activity [22]: inactive
N[C@@H](CCP(=O)(O)CCC(=O)O)C(=O)O	5.94	6.5	7.8	31	6.7	89	1.2	1.1	
N[C@@H](CCP(=O)(O)C(O)c1cc(O)c(O)c([N+](=O)[O-])c1)C(=O)O (some centres undefined)	4.3	32.8	5.4		26	> 100	1.1	7.6	
N[C@@H](CCP(=O)(O)C(O)c1cccc(C(=O)O)c1)C(=O)O (some centres undefined)			125	> 100			5.8		
N[C@H](C(=O)O)c1ccc(C(=O)O)c(C(=O)O)c1	3.2	0.044	0.023		3.2 to 6.2	30 to 100	0.012	0.014	
N[C@@]1(C(=O)O)C[C@H](C(=O)O)[C@H](C(=O)O)C1			5.1	11			3		EC50 [20]: 280 µM
N[C@@H](CCP(=O)(O)C(O)c1c(F)c(F)c(F)c(F)c1F)C(=O)O (some centres undefined)	5.6	7.6	18.5		30	> 100	3.7	1.4	
N[C@@H](CCP(=O)(O)C(O)c1ccc([N+](=O)[O-])cc1)C(=O)O (some centres undefined)	0.64	0.49	0.53		4.6	> 100	1.4	0.8	
N[C@@H](CCCP(=O)(O)C(O)c1ccc(OCC(=O)O)cc1)C(=O)O (some centres undefined)									Activity [26]: inactive; Activity [27]: inactive
N[C@@H](CCP(=O)(O)C(O)c1ccc(C(F)(F)F)c([N+](=O)[O-])c1)C(=O)O (some centres undefined)	0.44	1.54		5.7	11.9	> 100		3.5	
COc1cc(C(O)P(=O)(O)CCC[C@H](N)C(=O)O)cc([N+](=O)[O-])c1O (some centres undefined)									Activity [26]: inactive; Activity [27]: inactive
N[C@@H](CCP(=O)(O)C(O)c1ccc(C(=O)O)cc1)C(=O)O (some centres undefined)			141	31			18		EC50 [20]: 169 µM
N[C@@H](CCP(=O)(O)C(O)c1ccccc1C(=O)O)C(=O)O (some centres undefined)									Activity [28]: inactive
